Measurements: ChEMBL document CHEMBL2057128, “Chemoenzymatic synthesis and biological evaluation of 2- and 3-hydroxypyridine derivatives against Leishmania mexicana” (Bioorg Med Chem, 2012)
≈ marks a conversion by molar mass, not a printed value. Calls of active or inactive are those of the source. The calls are words filed in the database; no cut-off is given here.

The compounds below were run on Leishmania mexicana (assay: Growth inhibition of promastigote form of Leishmania mexicana at 20 ug/mL measured after 1 day by neubauer chamber analysis). Details: 24 h, read-out: GI.
Format: functional
CC(=O)OCCCCCCCCCCCCOc1cccnc1 was tested, and the inhibition of growth at 20 µg/mL was 50%. In the case of OCCCCCCCCCCCCOc1cccnc1, the inhibition of growth at 20 µg/mL is reported as 50%.

The compounds below were run on Leishmania mexicana (assay: Growth inhibition of promastigote form of Leishmania mexicana at 20 ug/mL measured after 10 days by neubauer chamber analysis). Details: 240 h, read-out: GI.
Format: functional
Method in brief: (§1)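 Promastigotes grown at 28 °C in cell-free medium (Na2HPO4, KCl, glucose, pH about 7.5) supplemented after sterilization with penicillin (100 IU/mL), streptomycin, haemin and 20% v/v heat-inactivated fetal calf serum. Cultures started from exponential-phase inocula, shaken manually twice daily, compounds added with DMSO at 0.1% final. Parasites counted in a Neubauer chamber every two days over 10 days.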
CC(=O)OCCCCCCCCCCCCOc1cccnc1 gave an inhibition of growth at 20 µg/mL of 80%. OCCCCCCCCCCCCOc1cccnc1 showed an inhibition of growth at 20 µg/mL of 95%.

The compounds below were run on Leishmania mexicana (assay: Growth inhibition of promastigote form of Leishmania mexicana at 10 ug/mL measured after 6 days by neubauer chamber analysis). Details: 144 h, read-out: GI.
Format: functional
Method in brief: as §1
Compound CC(=O)OCCCCCCCCCCCCOc1cccnc1 has an inhibition of growth at 10 µg/mL of 25%. OCCCCCCCCCCCCOc1cccnc1 gave an inhibition of growth at 10 µg/mL of 25%.

What follows are compounds tested on Leishmania mexicana (assay: Antileishmanial activity against promastigote form of Leishmania mexicana from 10 to 50 ug/mL measured every 2 days for 10 days by neubauer chamber analysis). Details: not given.
Format: functional, organism-based
Method in brief: as §1
For OCCCCCCCCOc1cccnc1, the Activity was “inactive”. OCCCCCCCOc1cccnc1 was tested, and the Activity was “inactive”. In the case of OCCCCCCOc1ccccn1, the Activity is reported as “inactive”. For OCCCCCCOc1cccnc1, the Activity was “inactive”. With CC(=O)OCCCCCCOc1cccnc1 the Activity was “inactive”. For OCCCCCCCCOc1ccccn1, the Activity was “inactive”. OCCCCCCCCCCOc1ccccn1 was tested, and the Activity was “inactive”. For CC(=O)OCCCCCCCCCCCOc1cccnc1, the Activity was “inactive”. In the case of CC(=O)OCCCCCCCCOc1cccnc1, the Activity is reported as “inactive”. With CC(=O)OCCCCCCCOc1ccccn1 the Activity was “inactive”. In the case of OCCCCCCCCCCCCOc1ccccn1, the Activity is reported as “inactive”. With CC(=O)OCCCCCCCCOc1ccccn1 the Activity was “inactive”. With OCCCCCCCOc1ccccn1 the Activity was “inactive”. For CC(=O)OCCCCCCCOc1cccnc1, the Activity was “inactive”. CCC(=O)OCCCCCCCCCCCOc1cccnc1 was tested, and the Activity was “inactive”. CC(=O)OCCCCCCCCCOc1ccccn1 was tested, and the Activity was “inactive”. In the case of OCCCCCCCCCOc1ccccn1, the Activity is reported as “inactive”. For CC(=O)OCCCCCCOc1ccccn1, the Activity was “inactive”. OCCCCCCCCCCCOc1cccnc1 was tested, and the Activity was “inactive”. OCCCCCCCCCCCOc1ccccn1 was tested, and the Activity was “inactive”. For OCCCCCCCCCCOc1cccnc1, the Activity was “inactive”. With CC(=O)OCCCCCCCCCCCOc1ccccn1 the Activity was “inactive”. CCC(=O)OCCCCCCCCCCCOc1ccccn1 was tested, and the Activity was “inactive”. With OCCCCCCCCCOc1cccnc1 the Activity was “inactive”. With CC(=O)OCCCCCCCCCCCCOc1ccccn1 the Activity was “inactive”. In the case of CC(=O)OCCCCCCCCCCOc1ccccn1, the Activity is reported as “inactive”.

Each compound was assayed on Leishmania mexicana (assay: Antileishmanial activity against promastigote form of Leishmania mexicana measured every 2 days for 10 days by neubauer chamber analysis). Details: not given.
Format: functional, organism-based
Method in brief: as §1
With CC(=O)OCCCCCCCCCCOc1cccnc1 the IC50 was 20 µg/mL (≈ 68.2 µM). CC(=O)OCCCCCCCCCCCCOc1cccnc1 showed an IC50 of 12 µg/mL (≈ 37.3 µM). Compound CN[C@@H]1[C@@H](O)[C@@H](O[C@@H]2[C@@H](O)[C@H](O[C@H]3O[C@H]([C@@H](C)O)[C@@H](O)[C@H](O)[C@H]3N)[C@@H](N)C[C@H]2N)OC[C@]1(C)O [GENETICIN] has an IC50 of 50 µg/mL (≈ 101 µM). In the case of OCCCCCCCCCCCCOc1cccnc1, the IC50 is reported as 16 µg/mL (≈ 57.3 µM).
